Data from PMC7195875 (Science signaling, 2018).

Columns and labels:
[1] = test system: RAW264.7 cells; assay: Toxicity; type: cell-based, mouse; details: read-out: TLR9 Toxicity EC50, Table 1
[2] = molecular target: T1, full length human estrogen receptor α (Homo sapiens, UniProt P03372); assay: Competitive radiometric estrogen receptor binding assay, ERα; details: relative binding affinity, estradiol = 100
T1 sequence (P03372 1-595): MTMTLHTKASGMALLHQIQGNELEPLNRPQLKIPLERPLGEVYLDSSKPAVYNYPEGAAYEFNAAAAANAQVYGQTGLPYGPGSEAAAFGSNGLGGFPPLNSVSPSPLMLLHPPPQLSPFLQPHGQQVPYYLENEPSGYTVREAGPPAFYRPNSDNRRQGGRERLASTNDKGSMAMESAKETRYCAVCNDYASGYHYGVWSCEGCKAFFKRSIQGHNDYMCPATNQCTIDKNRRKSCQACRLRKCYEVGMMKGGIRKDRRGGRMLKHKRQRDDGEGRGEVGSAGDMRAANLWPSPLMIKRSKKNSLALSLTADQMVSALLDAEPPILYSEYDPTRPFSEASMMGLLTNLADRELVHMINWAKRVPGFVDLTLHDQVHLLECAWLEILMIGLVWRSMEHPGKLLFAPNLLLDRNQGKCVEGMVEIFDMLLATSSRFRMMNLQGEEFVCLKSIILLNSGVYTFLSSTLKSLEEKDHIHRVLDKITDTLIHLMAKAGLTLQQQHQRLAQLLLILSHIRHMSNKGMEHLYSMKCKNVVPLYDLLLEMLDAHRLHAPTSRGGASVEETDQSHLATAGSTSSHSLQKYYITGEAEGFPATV

[3] = molecular target: full length human estrogen receptor β (Homo sapiens, UniProt Q92731); assay: Competitive radiometric estrogen receptor binding assay, ERβ; details: relative binding affinity, estradiol = 100
full length human estrogen receptor β, sequence (Q92731 whole entry): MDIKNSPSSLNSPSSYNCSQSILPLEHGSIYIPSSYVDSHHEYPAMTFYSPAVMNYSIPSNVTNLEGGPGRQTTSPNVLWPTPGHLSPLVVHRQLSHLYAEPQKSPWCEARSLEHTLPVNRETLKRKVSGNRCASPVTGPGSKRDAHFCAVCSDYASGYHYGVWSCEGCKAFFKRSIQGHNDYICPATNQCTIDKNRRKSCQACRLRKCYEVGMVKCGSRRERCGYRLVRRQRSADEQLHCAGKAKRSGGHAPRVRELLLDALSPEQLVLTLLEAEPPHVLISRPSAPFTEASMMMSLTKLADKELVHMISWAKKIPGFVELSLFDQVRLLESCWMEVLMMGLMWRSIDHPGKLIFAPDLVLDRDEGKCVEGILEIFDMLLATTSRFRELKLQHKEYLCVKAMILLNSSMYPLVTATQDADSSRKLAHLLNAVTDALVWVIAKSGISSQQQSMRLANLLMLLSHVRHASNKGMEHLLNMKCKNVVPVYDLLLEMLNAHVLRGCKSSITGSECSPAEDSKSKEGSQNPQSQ

[4] = molecular target: TIRAP-GyrB (UniProt P0AES6+Q99JY1); assay: NF-κB luciferase reporter, TIRAP-GyrB HEK293T cells, coumermycin-induced; type: cell-based, human
In short: (§1)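 HEK293T NF-κB luciferase reporter clones carried three NF-κB sites and GyrB fusions introduced by viral transduction with antibiotic selection. Cells received 100 nM coumermycin A1 plus test compound at 10 concentrations (56 μM–2.8 nM) in triplicate, 0.24% final DMSO. After 24 h, AlamarBlue (1 h, 37 °C) measured viability, then SteadyLite luminescence. Values were normalised to coumermycin alone (0%) and coumermycin + 30 μM PS-1145 (100%).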

[5] = molecular target: MyD88-GyrB (UniProt P0AES6+Q99836); assay: NF-κB luciferase reporter, MyD88-GyrB HEK293T cells, coumermycin-induced; type: cell-based, human
In short: as §1

[6] = test system: TLR9; assay: CpG-DNA-induced TNFα release from primary macrophages; type: cell-based, mouse; details: six hours
In short: (§2)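 Macrophages came from bone marrow of female C57BL/6 mice, grown 6 d in DMEM with 10% FCS and 30% L-cell-conditioned medium. Cells were stimulated with the respective agonist for 6 h alongside graded test compound concentrations. TNFα in supernatants was measured by ELISA. Means ± SD of 3 independent experiments.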

[7] = test system: TLR7; assay: R848-induced TNFα release from primary macrophages; type: cell-based, mouse; details: six hours
In short: as §2

[8] = test system: TLR2; assay: Pam3Cys-induced TNFα release from primary macrophages; type: cell-based, mouse; details: six hours
In short: as §2

[9] = test system: TLR4; assay: LPS-induced TNFα release from primary macrophages; type: cell-based, mouse; details: six hours
In short: as §2

[10] = test system: Dectin-1; assay: Curdlan-induced TNFα release from primary macrophages; type: cell-based, mouse; details: six hours
In short: as §2

[11] = test system: TLR9; assay: Western blot of IκBα degradation and MAPK phosphorylation after CpG-DNA; type: cell-based, mouse
In short: (§3)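 Bone-marrow macrophages (6 d culture in L-cell-conditioned medium) were stimulated with the respective agonist with or without test compound. Lysates were immunoblotted for the indicated signaling proteins, with total p38 as loading control. Blots are representative of 3 independent experiments.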

[12] = test system: TLR7; assay: Western blot of NF-κB- and MAPK-pathway activation after R848; type: cell-based, mouse
In short: as §3

[13] = test system: Dectin-1; assay: Western blot of signaling after Curdlan; type: cell-based, mouse
In short: as §3

[14] = molecular target: MyD88 signaling complex (UniProt P0AES6+Q99836); type: cell-based, mouse; details: 10 μM MPP, 1 μM CpG-DNA, RAW264.7
In short: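 RAW264.7 cells stably expressing FLAG-MyD88-GyrB were SILAC-labelled (light/medium/heavy) in Arg/Lys-free RPMI with 10% dialysed FBS. Heavy cells got 10 μM test compound for 20 min; medium and heavy were then stimulated with 1 μM CpG-DNA for 60 min. […] Quantitative MS gave fold-change versus unstimulated cells, with unique peptides counted.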

[15] = molecular target: MyD88 homodimerization (UniProt P0AES6+Q99836); assay: Co-immunoprecipitation with MyD88-GyrB in RAW264.7 cells; type: cell-based, mouse; details: co-IP
[16] = molecular target: TIR-domain of MyD88 / full length MyD88 (Homo sapiens, UniProt Q99836); assay: Co-IP of MyD88 TIR-domain with full-length MyD88 in HEK293T cells; type: cell-based
In short: (§4)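 HEK293T cells were transfected by Lipofectamine with epitope-tagged MyD88: FLAG full-length plus HA-TIR domain or DD domain. Test compound or DMSO was added 7 h post-transfection, and cells were lysed at 20 h for 20 min at 4 °C in HEPES pH 7.5 buffer with 0.5% NP-40. Cleared lysates underwent FLAG M2 resin IP for 1 h at 4 °C, then immunoblotting with densitometry. Blots represent 4 independent experiments.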

[17] = molecular target: DD-domain of MyD88 / full length MyD88 (Homo sapiens, UniProt Q99836); assay: Co-IP of MyD88 DD-domain with full-length MyD88 in HEK293T cells; type: cell-based
In short: as §4

[18] = test system: R848-induced PBMC; details: read-out: IC50 on R848-induced PBMC; cited from earlier work
[19] = test system: IL-1β-induced NF-κB activity; details: read-out: IC50 for IL-1β-induced NF-κB activity; cited from earlier work

Compound: Cc1c(-c2ccc(O)cc2)nn(-c2ccc(O)cc2)c1-c1ccc(OCCN2CCCCC2)cc1 [MPP, methyl-piperidino-pyrazole]
- EC50 [1]: 13.2 ± 2.4 µM
- RBA ERα [2]: 12 ± 2
- RBA ERβ [3]: 0.05 ± 0.01
- inhibition of TIRAP-mediated NF-κB activity [4]: low μM concentrations
- inhibition of MyD88-mediated NF-κB activity [5]: low μM concentrations
- TNFα release, CpG-DNA (TLR9) [6]: interfered with TNFα release
- TNFα release, Resiquimod (R848; TLR7) [7]: interfered with TNFα release
- TNFα release, Pam3Cys (TLR2) [8]: interfered with TNFα release
- TNFα release, LPS (TLR4) [9]: interfered with TNFα release
- TNFα release induced by Curdlan [10]: did not reduce TNFα release
- block of IκBα degradation and MAPK phosphorylation after CpG-DNA [11]: almost completely
- block of NF-κB- and MAPK-pathway activation downstream of R848 [12]: not completely
- Curdlan-induced cell activation [13]: remained largely unaffected
- recruitment of activation-dependent MyD88-interacting proteins, including IRAK4 [14]: almost completely blocked recruitment
- recruitment of endogenous MyD88 and IRAK4 to GyrB-MyD88 [15]: inhibited recruitment of endogenous MyD88 and IRAK4
- interaction of the TIR-domain with full length MyD88 [16]: strongly reduced
- interaction of the DD-domain with full length MyD88 [17]: but not the DD-domain

Compound: CC[C@@H]1[C@H](F)C(=O)N[C@@H]1COc1nccc2cc(C(N)=O)c(OC)cc12 [Pf-06650833, 1-{[(2S,3S,4S)-3-Ethyl-4-fluoro-5-oxopyrrolidin-2-yl]methoxy}−7-methoxyisoquinoline-6-carboxamide]
- IC50 [18]: 0.0024 µM

Compound: NC(=O)[C@H]1CCS[C@@H]2C[C@]3(CCCN3C(=O)Cc3ccc(NC(=O)COc4ccc(Cl)cc4Cl)cc3)C(=O)N12 [ST2825]
- IC50 [19]: > 10 µM
